Calls of active or inactive are those of the source. No cut-off for these calls is given here.
How the values were obtained:
Mus musculus [1] = test: Antiinflammatory activity in Swiss mouse assessed as reduction in dextran-induced paw edema at 10 mg/kg, po treated 1 hr prior to dextran challenge and measured every 60 mins for 4 hrs by plethysmometer analysis; assay type: functional, organism-based
How it was run: (§1)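 Swiss mice were given an oral dose in saline + 5% DMSO 1 h before intraplantar 0.2% dextran (50 μL) into the right hind paw. Paw volume was measured by plethysmometer every 60 min up to 4 h, as the difference from the contralateral saline paw.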

Mus musculus [2] = test: Antiinflammatory activity in Swiss mouse assessed as inhibition of bradykinin-induced paw edema at 0.5 mg/kg, po treated 1 hr prior to bradykinin challenge measured after 15 to 90 mins by plethysmometer analysis; assay type: functional, organism-based
How it was run: (§2)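 Mice were given captopril 5 mg kg–1 1 h before the bradykinin challenge to block kininases. Oral dosing (vehicle saline + 5% DMSO) preceded intraplantar bradykinin (10 nmol, 50 μL) into the right hind paw by 1 h. Plethysmometer readings at 15, 30, 60 and 90 min, relative to the contralateral paw.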

Mus musculus [3] = test: Antiinflammatory activity against carrageenan-induced air pouch inflammatory Swiss mouse model assessed as inhibition of PMNL cell migration in air pouch at 15 mg/kg, po treated 1 hr prior to carrageenan administration and measured after 6 hrs relative to control; assay type: functional
Mus musculus [4] = test: Antiinflammatory activity in Swiss mouse assessed as reduction in dextran-induced paw edema at 15 mg/kg, po treated 1 hr prior to dextran challenge and measured every 60 mins for 4 hrs by plethysmometer analysis; assay type: functional, organism-based; how it was run: as §1
Mus musculus [5] = test: Antiinflammatory activity against carrageenan-induced paw edema in Swiss mouse assessed as reduction in paw edema at 15 mg/kg, po administered 1 hr prior to carrageenan challenge and measured after 2 to 6 hrs by plethysmometric analysis; assay type: functional, organism-based
How it was run: (§3)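 Male Swiss mice (25–30 g, fasted 8 h), dosed orally in saline + 5% DMSO 1 h before 50 μL 1% carrageenan into the right hind paw. Paw volume read by plethysmometer before challenge and at 2, 4 and 6 h. Edema taken as the volume difference from the saline-injected contralateral paw. Two-way ANOVA with Tukey.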

Mus musculus [6] = test: Antiinflammatory activity against carrageenan-induced air pouch inflammatory Swiss mouse model assessed as number of polymorphonuclear leucocytes in air pouch at 120 mg/kg, po treated for 1 hr prior to carrageenan administration and measured after 6 hrs (reference value: 13.76 +/- 0.55X10'6/ml); assay type: functional
Mus musculus [7] = test: Antiinflammatory activity in Swiss mouse assessed as inhibition of acetic acid-induced increase in vascular permeability at 15 mg/kg, po treated 1 hr prior to acetic acid challenge and measured after 30 mins by Evans blue dye based assay; assay type: functional, organism-based
How it was run: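 Male Swiss mice received 15 mg kg–1 p.o. or vehicle (saline + 5% DMSO). After 1 h, under ketamine/xylazine (8:2 v/v, i.p.), 0.2 mL 1% Evans blue was given retro-orbitally, then 0.5 mL 1% acetic acid i.p. At 30 min the peritoneal cavity was washed with saline; exudate was centrifuged (2000 rpm, 10 min) and supernatant absorbance read at 610 nm.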

Mus musculus [8] = test: Antiinflammatory activity against carrageenan-induced air pouch inflammatory Swiss mouse model assessed as inhibition of PMNL cell migration in air pouch at 30 mg/kg, po treated 1 hr prior to carrageenan administration and measured after 6 hrs relative to control; assay type: functional
Mus musculus [9] = test: Antiinflammatory activity against carrageenan-induced air pouch inflammatory Swiss mouse model assessed as number of polymorphonuclear leucocytes in air pouch at 15 mg/kg, po treated for 1 hr prior to carrageenan administration and measured after 6 hrs (reference value: 13.76 +/- 0.55X10'6/ml); assay type: functional
Mus musculus [10] = test: Antiinflammatory activity in Swiss mouse assessed as reduction in BthTX-2-induced paw edema at 15 mg/kg, po treated 1 hr prior to BthTX-2 challenge measured after 15 to 45 mins by plethysmometer analysis; assay type: functional, organism-based
Mus musculus [11] = test: Antiinflammatory activity against carrageenan-induced air pouch inflammatory Swiss mouse model assessed as number of polymorphonuclear leucocytes in air pouch at 60 mg/kg, po treated for 1 hr prior to carrageenan administration and measured after 6 hrs (reference value: 13.76 +/- 0.55X10'6/ml); assay type: functional
Mus musculus [12] = test: Antiinflammatory activity in Swiss mouse assessed as inhibition of 5-HT-induced paw edema at 15 mg/kg, po treated 1 hr prior to 5-HT challenge measured after 30 mins by plethysmometer analysis; assay type: functional, organism-based
How it was run: (§4)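 Male Swiss mice received 15 mg kg–1 p.o. (saline + 5% DMSO) 1 h before intraplantar 5-HT (100 μg in 50 μL) into the right hind paw. Plethysmometer readings at 15, 30, 60 and 90 min. Edema expressed as volume difference from the contralateral saline paw.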

Mus musculus [13] = test: Antiinflammatory activity against carrageenan-induced air pouch inflammatory Swiss mouse model assessed as IL-1beta level in air pouch exudate at 15 mg/kg, po treated 1 hr prior to carrageenan administration and measured after 6 hrs by sandwich ELISA (reference value: 564.06 pg/ml); assay type: functional
Mus musculus [14] = test: Antiinflammatory activity in Swiss mouse assessed as reduction in bradykinin-induced paw edema volume at 15 mg/kg, po treated 1 hr prior to bradykinin challenge measured after 15 to 30 mins by plethysmometer analysis; assay type: functional, organism-based; how it was run: as §2
Mus musculus [15] = test: Antiinflammatory activity against carrageenan-induced air pouch inflammatory Swiss mouse model assessed as number of polymorphonuclear leucocytes in air pouch at 30 mg/kg, po treated for 1 hr prior to carrageenan administration and measured after 6 hrs (reference value: 13.76 +/- 0.55X10'6/ml); assay type: functional
Mus musculus [16] = test: Antiinflammatory activity against carrageenan-induced air pouch inflammatory Swiss mouse model assessed as TNF-alpha level in air pouch exudate at 15 mg/kg, po treated 1 hr prior to carrageenan administration and measured after 6 hrs by sandwich ELISA (reference value: 425.17 pg/ml); assay type: functional
Mus musculus [17] = test: Antiinflammatory activity in Swiss mouse assessed as inhibition of histamine-induced paw edema at 15 mg/kg, po treated 1 hr prior to histamine challenge measured after 15 mins by plethysmometer analysis; assay type: functional, organism-based
How it was run: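 Swiss mice were dosed at 15 mg kg–1 orally in saline + 5% DMSO 1 h before injection of histamine (100 μg, 50 μL) into the right hind paw. Paw volume was measured by plethysmometer at 15, 30, 60 and 90 min, relative to the contralateral saline paw.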

Mus musculus [18] = test: Antiinflammatory activity against carrageenan-induced air pouch inflammatory Swiss mouse model assessed as inhibition of PMNL cell migration in air pouch at 60 mg/kg, po treated 1 hr prior to carrageenan administration and measured after 6 hrs relative to control; assay type: functional
Mus musculus [19] = test: Antiinflammatory activity in Swiss mouse assessed as reduction in compound 48/80-induced paw edema at 15 mg/kg, po treated 1 hr prior to compound 48/80 challenge measured after 15 to 30 mins by plethysmometer analysis; assay type: functional, organism-based
Mus musculus [20] = test: Antiinflammatory activity against carrageenan-induced air pouch inflammatory Swiss mouse model assessed as inhibition of PMNL cell migration in air pouch at 120 mg/kg, po treated 1 hr prior to carrageenan administration and measured after 6 hrs relative to control; assay type: functional
Mus musculus [21] = test: Antiinflammatory activity in Swiss mouse assessed as reduction in dextran-induced paw edema at 15 mg/kg, po treated 1 hr prior to dextran challenge and measured after 3 to 4 hrs by plethysmometer analysis; assay type: functional, organism-based; how it was run: as §1
Mus musculus [22] = test: Antiinflammatory activity in Swiss mouse assessed as inhibition of 5-HT-induced paw edema assessed as reduction in paw volume at 15 mg/kg, po treated 1 hr prior to 5-HT challenge and measured after 15 to 90 mins by plethysmometer analysis; assay type: functional, organism-based; how it was run: as §4
Mus musculus [23] = test: Antiinflammatory activity against carrageenan-induced air pouch inflammatory Swiss mouse model assessed as IL-1beta level in air pouch exudate at 10 mg/kg, po treated 1 hr prior to carrageenan administration and measured after 6 hrs by sandwich ELISA (reference value: 564.06 pg/ml); assay type: functional
Mus musculus [24] = test: Antiinflammatory activity against carrageenan-induced paw edema in Swiss mouse assessed as reduction in paw edema at 10 mg/kg, po administered 1 hr prior to carrageenan challenge and measured after 2 to 6 hrs by plethysmometer analysis; assay type: functional, organism-based; how it was run: as §3
Mus musculus [25] = test: Antiinflammatory activity against carrageenan-induced air pouch inflammatory Swiss mouse model assessed as TNF-alpha level in air pouch exudate at 10 mg/kg, po treated 1 hr prior to carrageenan administration and measured after 6 hrs by sandwich ELISA (reference value: 425.17 pg/ml); assay type: functional
Mus musculus [26] = test: Antiinflammatory activity against carrageenan-induced air pouch inflammatory Swiss mouse model assessed as inhibition of PMNL cell migration in air pouch at 10 mg/kg, po treated 1 hr prior to carrageenan administration and measured after 6 hrs relative to control; assay type: functional
Mus musculus [27] = test: Antiinflammatory activity against carrageenan-induced air pouch inflammatory Swiss mouse model assessed as number of polymorphonuclear leucocytes in air pouch at 10 mg/kg, po treated for 1 hr prior to carrageenan administration and measured after 6 hrs (reference value: 13.76 +/- 0.55X10'6/ml); assay type: functional

Row | SMILES | inhibition in vivo at 15 mg/kg (Mus musculus [3]) | Activity (Mus musculus [5]) | Activity (Mus musculus [6]) | inhibition (Mus musculus [7]) | inhibition in vivo at 30 mg/kg (Mus musculus [8]) | Activity (Mus musculus [9]) | Activity (Mus musculus [10]) | Activity (Mus musculus [11]) | Activity (Mus musculus [13]) | Activity (Mus musculus [14]) | Activity (Mus musculus [15]) | Activity (Mus musculus [16]) | inhibition (Mus musculus [17]) | inhibition in vivo at 60 mg/kg (Mus musculus [18]) | inhibition (Mus musculus [19]) | inhibition in vivo at 120 mg/kg (Mus musculus [20]) | also measured
1 | CN1CCC(=C2c3ccccc3C=Cc3ccccc32)CC1 | – | – | – | – | – | – | – | – | – | – | – | – | – | – | – | – | Activity (Mus musculus [1]): Active
2 | C[C@@H]1C[C@H]2[C@@H]3CCC4=CC(=O)C=C[C@]4(C)[C@@]3(F)[C@@H](O)C[C@]2(C)[C@@]1(O)C(=O)CO | – | – | – | – | – | – | – | – | – | – | – | – | – | – | – | – | inhibition (Mus musculus [2]): Active
3 | O=C(N/N=C\c1ccc(Cl)cc1)C1=NO[C@@H]2[C@H]1CCN2C(=O)c1ccc(Cl)cc1 (racemic) | 76% | Active | 6.1 ×10⁶ /ml | Active | 64% | 3.33 ×10⁶ /ml | Active | 5.94 ×10⁶ /ml | 323.11 pg/mL | Active | 4.97 ×10⁶ /ml | 271.6 pg/mL | Active | 57% | Active | 56% | Activity (Mus musculus [4]): Active; inhibition (Mus musculus [12]): Active
4 | COc1ccc(/C=N\NC(=O)C2=NO[C@@H]3[C@H]2CCN3C(=O)c2ccc([N+](=O)[O-])cc2)cc1 (racemic) | 67% | Active | 12.72 ×10⁶ /ml | Active | 51% | 4.6 ×10⁶ /ml | Active | 8.98 ×10⁶ /ml | 358.28 pg/mL | Active | 6.72 ×10⁶ /ml | 305.88 pg/mL | Active | 35% | Active | 8% | Activity (Mus musculus [21]): Active; inhibition (Mus musculus [22]): Active
5 | COc1ccc2c(c1)c(CC(=O)O)c(C)n2C(=O)c1ccc(Cl)cc1 [INDOMETHACIN] | – | – | – | – | – | – | – | – | – | – | – | – | – | – | – | – | Activity (Mus musculus [23]): <=329.81 pg/ml; Activity (Mus musculus [24]): Active; Activity (Mus musculus [25]): 458.97 pg/mL; inhibition in vivo at 10 mg/kg (Mus musculus [26]): 65%; Activity (Mus musculus [27]): 4.84 ×10⁶ /ml

Reference: ChEMBL document CHEMBL4373671, “Evaluation of anti-inflammatory activity and molecular docking study of new aza-bicyclic isoxazoline acylhydrazone derivatives” (2019)
